# Results: ChEMBL document CHEMBL1138525 (J Med Chem, 2009)
# Calls of active or inactive are those of the source. No cut-off for these calls is given here.
# Key:
# P2Y purinoceptor 2 [1] = target: T1, P2Y purinoceptor 2 (Homo sapiens, UniProt P41231, Y198A); assay: Antagonist activity at N-terminal HA epitope-tagged human P2Y2 receptor Y198A mutant expressed in human 1321N1 cells assessed as inhibition of UTP-induced calcium mobilization; format: functional, cell-based
# Method in brief: (§1)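 1321N1 cells expressing wild-type or mutant receptor were dye-loaded with Oregon Green BAPTA-1/AM in Krebs-HEPES pH 7.4. Antagonist was preincubated for 20 min at 28 °C in the dark. Cells were then stimulated with UTP at a concentration giving 80-90% of maximal response. Calcium fluorescence read at 520 nm (excitation 485 nm).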
# P2Y purinoceptor 2 [2] = target: T2, P2Y purinoceptor 2 (Homo sapiens, UniProt P41231); assay: Antagonist activity at N-terminal HA epitope-tagged wild type 3 human P2Y2 receptor expressed in human 1321N1 cells assessed as inhibition of UTP-induced calcium mobilization; format: functional, cell-based; method in brief: as §1
# P2Y purinoceptor 2 [3] = target: T3, P2Y purinoceptor 2 (Homo sapiens, UniProt P41231, Y114A); assay: Antagonist activity at N-terminal HA epitope-tagged human P2Y2 receptor Y114A mutant expressed in human 1321N1 cells assessed as inhibition of UTP-induced calcium mobilization; format: functional, cell-based; method in brief: as §1
# P2Y purinoceptor 2 [4] = target: T2, P2Y purinoceptor 2; assay: Antagonist activity at N-terminal HA epitope-tagged wild type 4 human P2Y2 receptor expressed in human 1321N1 cells assessed as inhibition of UTP-induced calcium mobilization; format: functional, cell-based
# P2Y purinoceptor 2 [5] = target: T4, P2Y purinoceptor 2 (Homo sapiens, UniProt P41231, R177A/R180A); assay: Antagonist activity at N-terminal HA epitope-tagged human P2Y2 receptor R177A_R180A double mutant expressed in human 1321N1 cells assessed as inhibition of UTP-induced calcium mobilization; format: functional, cell-based; method in brief: as §1
# P2Y purinoceptor 2 [6] = target: T5, P2Y purinoceptor 2 (Homo sapiens, UniProt P41231, Y118A); assay: Antagonist activity at N-terminal HA epitope-tagged human P2Y2 receptor Y118A mutant expressed in human 1321N1 cells assessed as inhibition of UTP-induced calcium mobilization; format: functional, cell-based; method in brief: as §1
# P2Y purinoceptor 2 [7] = target: T6, P2Y purinoceptor 2 (Homo sapiens, UniProt P41231, C278S); assay: Antagonist activity at N-terminal HA epitope-tagged human P2Y2 receptor C278S mutant expressed in human 1321N1 cells assessed as inhibition of UTP-induced calcium mobilization; format: functional, cell-based; method in brief: as §1
# [8] = system: P2Y purinoceptor 2 (Homo sapiens), P41231 [UNDEFINED MUTATION]; assay: Ratio of IC50 for N-terminal HA epitope-tagged human P2Y2 receptor C278S mutant to IC50 for wild type 3 human P2Y2 receptor
# P2Y purinoceptor 2 [9] = target: T2, P2Y purinoceptor 2; assay: Agonist activity at N-terminal HA epitope-tagged wild type 3 human P2Y2 receptor expressed in human 1321N1 cells assessed as increase in intracellular calcium level; format: functional, cell-based
# Method in brief: (§2)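 Retrovirally transduced stable 1321N1 astrocytoma lines (wild-type lines of differing expression, or mutants) in suspension, loaded with Oregon Green BAPTA-1/AM for 1 h at room temperature. Cells were plated at 150000 per well in Krebs-HEPES pH 7.4 and held 20 min at 28 °C in the dark.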
# P2Y purinoceptor 2 [10] = target: P2Y purinoceptor 2 (Homo sapiens, UniProt P41231, R272A); assay: Agonist activity at N-terminal HA epitope-tagged human P2Y2 receptor R272A mutant expressed in human 1321N1 cells assessed as increase in intracellular calcium level; format: functional, cell-based
# Method in brief: (§3)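 1321N1 astrocytoma cells stably expressing mutant receptor (retroviral transfection, G418 selection), loaded with Oregon Green BAPTA-1/AM in Krebs-HEPES pH 7.4 for 1 h at room temperature. Plated at 150000 cells/well and held 20 min at 28 °C in the dark. Efficacy relative to 100 µM carbachol.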
# [11] = system: P2Y purinoceptor 2 (Homo sapiens), P41231 [R177A,R180A]; assay: Agonist activity at N-terminal HA epitope-tagged human P2Y2 receptor R177A_R180A double mutant expressed in human 1321N1 cells assessed as increase in intracellular calcium level relative to carbachol; format: functional, cell-based
# Method in brief: (§4)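 Retrovirally transduced stable 1321N1 astrocytoma lines (wild-type lines of differing expression, or mutants) in suspension, loaded with Oregon Green BAPTA-1/AM for 1 h at room temperature. Cells were plated at 150000 per well in Krebs-HEPES pH 7.4 and held 20 min at 28 °C in the dark. Agonist was then injected, with fluorescence read at ex 485/em 520 nm for 60 × 0.4 s.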
# [12] = system: P2Y purinoceptor 2 (Homo sapiens), P41231 [UNDEFINED MUTATION]; assay: Ratio of EC50 for N-terminal HA epitope-tagged human P2Y2 receptor C278S mutant to EC50 for wild type 3 human P2Y2 receptor
# P2Y purinoceptor 2 [13] = target: T6, P2Y purinoceptor 2; assay: Agonist activity at N-terminal HA epitope-tagged human P2Y2 receptor C278S mutant expressed in human 1321N1 cells assessed as increase in intracellular calcium level; format: functional, cell-based; method in brief: as §3
# [14] = system: P2Y purinoceptor 2 (Homo sapiens), P41231 [R194H]; assay: Agonist activity at N-terminal HA epitope-tagged human P2Y2 receptor R194H mutant expressed in human 1321N1 cells assessed as increase in intracellular calcium level relative to carbachol; format: functional, cell-based; method in brief: as §4
# [15] = system: P2Y purinoceptor 2 (Homo sapiens), P41231 [R272A]; assay: Agonist activity at N-terminal HA epitope-tagged human P2Y2 receptor R272A mutant expressed in human 1321N1 cells assessed as increase in intracellular calcium level up to 300 uM relative to carbachol; format: functional, cell-based; method in brief: as §4
# [16] = system: P2Y purinoceptor 2 (Homo sapiens), P41231 [UNDEFINED MUTATION]; assay: Ratio of efficacy for N-terminal HA epitope-tagged human P2Y2 receptor R194H mutant to efficacy for wild type 3 human P2Y2 receptor
# [17] = system: P2Y purinoceptor 2 (Homo sapiens), P41231 [S296A]; assay: Agonist activity at N-terminal HA epitope-tagged human P2Y2 receptor S296A mutant expressed in human 1321N1 cells assessed as increase in intracellular calcium level relative to carbachol; format: functional, cell-based; method in brief: as §4
# P2Y purinoceptor 2 [18] = target: P2Y purinoceptor 2 (Homo sapiens, UniProt P41231, S296A); assay: Agonist activity at N-terminal HA epitope-tagged human P2Y2 receptor S296A mutant expressed in human 1321N1 cells assessed as increase in intracellular calcium level; format: functional, cell-based; method in brief: as §2
# P2Y purinoceptor 2 [19] = target: T1, P2Y purinoceptor 2; assay: Agonist activity at N-terminal HA epitope-tagged human P2Y2 receptor Y198A mutant expressed in human 1321N1 cells assessed as increase in intracellular calcium level; format: functional, cell-based; method in brief: as §3
# P2Y purinoceptor 2 [20] = target: T2, P2Y purinoceptor 2; assay: Agonist activity at N-terminal HA epitope-tagged wild type 4 human P2Y2 receptor expressed in human 1321N1 cells assessed as increase in intracellular calcium level relative to carbachol; format: functional, cell-based; method in brief: as §4
# P2Y purinoceptor 2 [21] = target: P2Y purinoceptor 2 (Homo sapiens, UniProt P41231, R180A); assay: Agonist activity at N-terminal HA epitope-tagged human P2Y2 receptor R180A mutant expressed in human 1321N1 cells assessed as increase in intracellular calcium level; format: functional, cell-based; method in brief: as §3
# [22] = system: P2Y purinoceptor 2 (Homo sapiens), P41231 [R180A]; assay: Agonist activity at N-terminal HA epitope-tagged human P2Y2 receptor R180A mutant expressed in human 1321N1 cells assessed as increase in intracellular calcium level relative to carbachol; format: functional, cell-based; method in brief: as §4
# P2Y purinoceptor 2 [23] = target: T5, P2Y purinoceptor 2; assay: Agonist activity at N-terminal HA epitope-tagged human P2Y2 receptor Y118A mutant expressed in human 1321N1 cells assessed as increase in intracellular calcium level; format: functional, cell-based; method in brief: as §3
# [24] = system: P2Y purinoceptor 2 (Homo sapiens), P41231 [Y118A]; assay: Agonist activity at N-terminal HA epitope-tagged human P2Y2 receptor Y118A mutant expressed in human 1321N1 cells assessed as increase in intracellular calcium level relative to carbachol; format: functional, cell-based; method in brief: as §4
# P2Y purinoceptor 2 [25] = target: T4, P2Y purinoceptor 2; assay: Agonist activity at N-terminal HA epitope-tagged human P2Y2 receptor R177A_R180A double mutant expressed in human 1321N1 cells assessed as increase in intracellular calcium level; format: functional, cell-based; method in brief: as §3
# [26] = system: P2Y purinoceptor 2 (Homo sapiens), P41231 [R177A]; assay: Agonist activity at N-terminal HA epitope-tagged human P2Y2 receptor R177A mutant expressed in human 1321N1 cells assessed as increase in intracellular calcium level relative to carbachol; format: functional, cell-based; method in brief: as §4
# P2Y purinoceptor 2 [27] = target: P2Y purinoceptor 2 (Homo sapiens, UniProt P41231, R194H); assay: Agonist activity at N-terminal HA epitope-tagged human P2Y2 receptor R194H mutant expressed in human 1321N1 cells assessed as increase in intracellular calcium level; format: functional, cell-based; method in brief: as §3
# P2Y purinoceptor 2 [28] = target: T3, P2Y purinoceptor 2; assay: Agonist activity at N-terminal HA epitope-tagged human P2Y2 receptor Y114A mutant expressed in human 1321N1 cells assessed as increase in intracellular calcium level; format: functional, cell-based; method in brief: as §3
# [29] = system: P2Y purinoceptor 2 (Homo sapiens), P41231 [Y114A]; assay: Agonist activity at N-terminal HA epitope-tagged human P2Y2 receptor Y114A mutant expressed in human 1321N1 cells assessed as increase in intracellular calcium level relative to carbachol; format: functional, cell-based; method in brief: as §4
# [30] = system: P2Y purinoceptor 2 (Homo sapiens), P41231 [Y198A]; assay: Agonist activity at N-terminal HA epitope-tagged human P2Y2 receptor Y198A mutant expressed in human 1321N1 cells assessed as increase in intracellular calcium level relative to carbachol; format: functional, cell-based; method in brief: as §4
# P2Y purinoceptor 2 [31] = target: T2, P2Y purinoceptor 2; assay: Agonist activity at N-terminal HA epitope-tagged wild type 3 human P2Y2 receptor expressed in human 1321N1 cells assessed as increase in intracellular calcium level relative to carbachol; format: functional, cell-based; method in brief: as §4
# [32] = system: P2Y purinoceptor 2 (Homo sapiens), P41231 [C278S]; assay: Agonist activity at N-terminal HA epitope-tagged human P2Y2 receptor C278S mutant expressed in human 1321N1 cells assessed as increase in intracellular calcium level relative to carbachol; format: functional, cell-based; method in brief: as §4
# P2Y purinoceptor 2 [33] = target: T2, P2Y purinoceptor 2; assay: Agonist activity at N-terminal HA epitope-tagged wild type 4 human P2Y2 receptor expressed in human 1321N1 cells assessed as increase in intracellular calcium level; format: functional, cell-based; method in brief: as §2
# P2Y purinoceptor 2 [34] = target: P2Y purinoceptor 2 (Homo sapiens, UniProt P41231, R177A); assay: Agonist activity at N-terminal HA epitope-tagged human P2Y2 receptor R177A mutant expressed in human 1321N1 cells assessed as increase in intracellular calcium level; format: functional, cell-based; method in brief: as §3
# Sequence of P2Y purinoceptor 2 (Homo sapiens, UniProt P41231, R177A) (P41231 whole entry R177A): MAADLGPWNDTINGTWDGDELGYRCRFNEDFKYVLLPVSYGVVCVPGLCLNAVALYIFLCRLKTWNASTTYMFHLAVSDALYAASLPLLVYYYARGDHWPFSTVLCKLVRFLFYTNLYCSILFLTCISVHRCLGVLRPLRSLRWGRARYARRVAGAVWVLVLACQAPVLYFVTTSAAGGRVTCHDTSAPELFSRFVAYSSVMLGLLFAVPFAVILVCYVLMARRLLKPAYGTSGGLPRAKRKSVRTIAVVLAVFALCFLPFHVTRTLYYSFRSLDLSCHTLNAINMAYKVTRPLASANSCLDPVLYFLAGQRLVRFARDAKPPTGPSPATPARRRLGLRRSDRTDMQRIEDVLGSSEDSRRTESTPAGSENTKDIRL
# T2 sequence (P41231 whole entry): as the sequence (P41231 whole entry R177A) above, with A177R counted along it
# Sequence of P2Y purinoceptor 2 (Homo sapiens), P41231 [UNDEFINED MUTATION] (P41231 whole entry, looked up, stated change not applied): as the sequence (P41231 whole entry R177A) above, with A177R counted along it
# T3 sequence (P41231 whole entry Y114A): as the sequence (P41231 whole entry R177A) above, with Y114A, A177R counted along it
# T1 sequence (P41231 whole entry Y198A): as the sequence (P41231 whole entry R177A) above, with A177R, Y198A counted along it
# T4 sequence (P41231 whole entry R177A/R180A): as the sequence (P41231 whole entry R177A) above, with R180A counted along it
# T6 sequence (P41231 whole entry C278S): as the sequence (P41231 whole entry R177A) above, with A177R, C278S counted along it
# T5 sequence (P41231 whole entry Y118A): as the sequence (P41231 whole entry R177A) above, with Y118A, A177R counted along it
# Sequence of P2Y purinoceptor 2 (Homo sapiens), P41231 [R177A] (P41231 whole entry R177A): as the sequence (P41231 whole entry R177A) above
# Sequence of P2Y purinoceptor 2 (Homo sapiens), P41231 [Y114A] (P41231 whole entry Y114A): as the sequence (P41231 whole entry R177A) above, with Y114A, A177R counted along it
# Sequence of P2Y purinoceptor 2 (Homo sapiens), P41231 [Y198A] (P41231 whole entry Y198A): as the sequence (P41231 whole entry R177A) above, with A177R, Y198A counted along it
# Sequence of P2Y purinoceptor 2 (Homo sapiens), P41231 [R177A,R180A] (P41231 whole entry R177A/R180A): as the sequence (P41231 whole entry R177A) above, with R180A counted along it
# Sequence of P2Y purinoceptor 2 (Homo sapiens), P41231 [R272A] (P41231 whole entry R272A): as the sequence (P41231 whole entry R177A) above, with A177R, R272A counted along it
# Sequence of P2Y purinoceptor 2 (Homo sapiens, UniProt P41231, R272A) (P41231 whole entry R272A): as the sequence (P41231 whole entry R177A) above, with A177R, R272A counted along it
# Sequence of P2Y purinoceptor 2 (Homo sapiens), P41231 [C278S] (P41231 whole entry C278S): as the sequence (P41231 whole entry R177A) above, with A177R, C278S counted along it
# Sequence of P2Y purinoceptor 2 (Homo sapiens), P41231 [Y118A] (P41231 whole entry Y118A): as the sequence (P41231 whole entry R177A) above, with Y118A, A177R counted along it
# Sequence of P2Y purinoceptor 2 (Homo sapiens), P41231 [S296A] (P41231 whole entry S296A): as the sequence (P41231 whole entry R177A) above, with A177R, S296A counted along it
# Sequence of P2Y purinoceptor 2 (Homo sapiens, UniProt P41231, S296A) (P41231 whole entry S296A): as the sequence (P41231 whole entry R177A) above, with A177R, S296A counted along it
# Sequence of P2Y purinoceptor 2 (Homo sapiens, UniProt P41231, R180A) (P41231 whole entry R180A): as the sequence (P41231 whole entry R177A) above, with A177R, R180A counted along it
# Sequence of P2Y purinoceptor 2 (Homo sapiens), P41231 [R180A] (P41231 whole entry R180A): as the sequence (P41231 whole entry R177A) above, with A177R, R180A counted along it
# Sequence of P2Y purinoceptor 2 (Homo sapiens), P41231 [R194H] (P41231 whole entry R194H): as the sequence (P41231 whole entry R177A) above, with A177R, R194H counted along it
# Sequence of P2Y purinoceptor 2 (Homo sapiens, UniProt P41231, R194H) (P41231 whole entry R194H): as the sequence (P41231 whole entry R177A) above, with A177R, R194H counted along it
compound,measurement,setting,value
COc1ccc(Nc2cc(S(=O)(=O)O)c(N)c3c2C(=O)c2ccccc2C3=O)cc1,IC50,P2Y purinoceptor 2 [1],21.1 µM
same,IC50,P2Y purinoceptor 2 [2],21.9 µM
same,IC50,P2Y purinoceptor 2 [3],24.6 µM
same,IC50,P2Y purinoceptor 2 [4],21.7 µM
same,IC50,P2Y purinoceptor 2 [5],26.5 µM
same,IC50,P2Y purinoceptor 2 [6],22.4 µM
same,IC50,P2Y purinoceptor 2 [7],3.44 µM
same,Ratio IC50,[8],0.2
Nc1ncnc2c1ncn2[C@@H]1O[C@H](COP(=O)(O)OP(=O)(O)OP(=O)(O)OP(=O)(O)OC[C@H]2O[C@@H](n3cnc4c(N)ncnc43)[C@H](O)[C@@H]2O)[C@@H](O)[C@H]1O [DIADENOSINE TETRAPHOSPHATE],EC50,P2Y purinoceptor 2 [9],0.145 µM
same,EC50,P2Y purinoceptor 2 [10],740 µM
same,Efficacy,[11],98%
same,Ratio EC50,[12],560
same,EC50,P2Y purinoceptor 2 [13],81 µM
same,Efficacy,[14],149%
same,Efficacy,[15],inactive
same,Ratio efficacy,[16],2
same,Efficacy,[17],12%
same,EC50,P2Y purinoceptor 2 [18],> 300 µM
same,EC50,P2Y purinoceptor 2 [19],0.335 µM
same,Efficacy,P2Y purinoceptor 2 [20],100%
same,EC50,P2Y purinoceptor 2 [21],0.423 µM
same,Efficacy,[22],68%
same,EC50,P2Y purinoceptor 2 [23],0.345 µM
same,Efficacy,[24],15%
same,EC50,P2Y purinoceptor 2 [25],0.665 µM
same,Efficacy,[26],86%
same,EC50,P2Y purinoceptor 2 [27],0.185 µM
same,EC50,P2Y purinoceptor 2 [28],0.17 µM
same,Efficacy,[29],128%
same,Efficacy,[30],117%
same,Efficacy,P2Y purinoceptor 2 [31],68%
same,Efficacy,[32],inactive
same,EC50,P2Y purinoceptor 2 [33],0.167 µM
same,EC50,P2Y purinoceptor 2 [34],1.23 µM
